Where two headings read alike, the source gives them in different places. One block for each compound: values may come before it.
Legend:
COS7 cells = assay: PI3K activation; format: cell-based; settings: 10 µM, COS7 lacking ERα, ERβ and GPER
Procedure, shortened: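 COS7 cells carry no endogenous ERα, ERβ or GPER. They are transfected with PH-mRFP1 alone (¼ the recommended amount, Lipofectamine2000), grown on coverslips and serum-starved 24 h in phenol red-free RPMI. Cells are stimulated with compounds at 10 µM, fixed in 2% PFA, and scored by confocal microscopy for nuclear translocation of the PIP3 reporter.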

ERα [1] = assay: PI3K activation; format: cell-based; settings: COS7 ERα-GFP
ERα/β = ERα/β (Homo sapiens, UniProt P03372); assay: ERE-GFP reporter activation/inhibition assay in MCF-7 cells; format: cell-based; settings: for inhibition of E2-induced ERE response: 1 nM E2
ERα [2] = format: binding
Procedure, shortened: (§1)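 COS7 cells are transiently transfected (Lipofectamine2000) with ERα-GFP or ERβ-GFP and serum-starved 24 h. About 5×10⁴ cells are incubated 20 min with test compound, then an equal volume of 20 nM E2-Alexa633 in saponin permeabilization buffer is added. After 10 min at RT, cells are washed in PBS/2% BSA and read by high-throughput flow cytometry.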

ERβ [3] = format: binding
Procedure, shortened: as §1

ERα [4] = settings: cited from earlier work
ERβ [5] = settings: high concentrations (≥10 µM); cited from earlier work
ERα or ERβ = settings: ERα- or ERβ-expressing cells; cited from earlier work
GPER [6] = target: T1, GPER (Homo sapiens, UniProt Q99527); assay: Intracellular calcium mobilization in SKBr3 cells; format: cell-based
Procedure, shortened: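 SKBr3 cells are loaded with 3 µM indo1-AM and 0.05% pluronic acid in HBSS for 1 h at RT, washed, and assayed at 2×10⁶ cells/mL. Calcium is read ratiometrically (ex 340 nm, em 400/490 nm) at 37°C with stirring. […] Responses are normalized to agonist plus DMSO vehicle, and IC50 is taken from the dose-response curve.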

[7] = test system: endogenous purinergic receptors; assay: Calcium mobilization by ATP in SKBr3 cells; format: cell-based; settings: 10 µM G36, SKBr3
Procedure, shortened: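 SKBr3 cells are loaded with 3 µM indo1-AM and 0.05% pluronic acid in HBSS for 1 h at RT, washed, and assayed at 2×10⁶ cells/mL. Calcium is read ratiometrically (ex 340/em 400/490 nm) at 37°C in a stirred spectrofluorometer. Cells are pretreated with 10 µM test compound, then given 1 µM ATP to engage endogenous purinergic receptors.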

GPER [8] = target: T1, GPER; assay: PI3K activation; format: cell-based; settings: COS7 GPER-GFP, 1 µM G36 preincubated 20 min
Procedure, shortened: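 COS7 cells are cotransfected (Lipofectamine2000) with GPER-GFP and PH-mRFP1, the latter at ¼ the recommended amount. […] Cells are fixed in 2% PFA and imaged by confocal microscopy for PH-mRFP1 nuclear translocation as the PI3K read-out.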

GPER [9] = target: T1, GPER; assay: ERK activation; format: cell-based
uterine epithelia = assay: Mouse uterine estrogenicity assay; format: in vivo; settings: s.c., 18 hr
[10] = entire range of concentrations tested

T1 sequence (Q99527 whole entry, species assumed): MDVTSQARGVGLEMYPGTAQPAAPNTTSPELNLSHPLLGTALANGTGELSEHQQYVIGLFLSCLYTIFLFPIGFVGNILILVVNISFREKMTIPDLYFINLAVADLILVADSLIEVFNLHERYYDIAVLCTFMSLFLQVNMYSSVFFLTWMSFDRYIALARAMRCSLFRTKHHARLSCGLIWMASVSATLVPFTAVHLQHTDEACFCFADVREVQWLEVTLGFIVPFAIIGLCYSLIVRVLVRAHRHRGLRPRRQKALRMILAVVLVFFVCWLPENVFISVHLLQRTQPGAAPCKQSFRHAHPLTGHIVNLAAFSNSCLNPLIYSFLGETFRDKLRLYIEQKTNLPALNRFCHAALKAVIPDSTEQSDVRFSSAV
ERα/β, sequence (P03372 whole entry): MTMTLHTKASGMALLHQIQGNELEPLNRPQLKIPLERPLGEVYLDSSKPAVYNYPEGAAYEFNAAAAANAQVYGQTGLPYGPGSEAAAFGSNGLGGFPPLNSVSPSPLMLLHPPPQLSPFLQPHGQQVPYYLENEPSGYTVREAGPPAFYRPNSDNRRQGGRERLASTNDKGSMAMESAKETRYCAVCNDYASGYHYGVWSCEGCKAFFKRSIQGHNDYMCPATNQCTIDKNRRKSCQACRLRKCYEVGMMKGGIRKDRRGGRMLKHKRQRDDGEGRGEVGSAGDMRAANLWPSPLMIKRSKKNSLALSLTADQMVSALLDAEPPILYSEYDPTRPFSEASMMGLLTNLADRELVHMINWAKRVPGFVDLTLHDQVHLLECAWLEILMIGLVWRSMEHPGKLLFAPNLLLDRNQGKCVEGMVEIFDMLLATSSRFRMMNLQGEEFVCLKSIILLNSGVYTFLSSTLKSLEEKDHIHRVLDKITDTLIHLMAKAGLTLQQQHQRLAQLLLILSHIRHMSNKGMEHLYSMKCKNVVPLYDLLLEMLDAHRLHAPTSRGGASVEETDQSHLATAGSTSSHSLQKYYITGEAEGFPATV

SMILES: C[C@]12CC[C@@H]3c4ccc(O)cc4CC[C@H]3[C@@H]1CC[C@@H]2O [E2, 17β-estradiol, reference compound]
activation of PI3K (nuclear translocation of PH-RFP) (COS7 cells): no activation of PI3K | activation of PI3K (nuclear translocation of PH-RFP) (ERα [1]): activate PI3K

SMILES: Brc1cc2c(cc1[C@@H]1Nc3ccccc3[C@@H]3C=CC[C@@H]31)OCO2 [G15]
inhibition of E2-induced ERE response (ERα/β; 1 µM compound): no significant effect | ERE reporter activity compared to maximal E2 response (ERα/β; 1 µM, Fig. 5): ~ 15% | inhibition of E2-induced ERE response (ERα/β; 10 µM compound): ~ 30% | inhibitory effects on estrogen-induced transcription (ERα/β; E2 at 10 nM (data not shown)): absent | ERE activation (ERα/β; concentrations 1–10 µM, Fig. 2): 15–20% | activation of the ERE reporter (of E2 response) (ERα/β; high doses (≥1 µM), 24 h, MCF-7 ERE-GFP): ≤ 20% | binding to ERα (competition of E2-Alexa633) (ERα [2]; highest concentration, 10 µM): weak but significant binding | binding to ERβ (competition of E2-Alexa633) (ERβ [3]; highest concentration, 10 µM): weak but significant binding | binding to ERα (ERα [4]; high concentrations (≥10 µM)): weak binding | binding to ERβ (ERβ [5]): weak binding | rapid signaling events via MAPK or PI3K pathways (ERα or ERβ): does not mediate rapid signaling events

inhibition at 10 µM (ERα/β; MCF7, read-out: inhibition of E2-induced ERE response): < 5% | ERE response elicited (ERα/β; concentrations up to 1 µM): no significant ERE response | antagonism of E2-mediated ERE response (ERα/β; concentrations up to 10 µM): no ability to antagonize | effect on basal calcium level in cells (GPER [6]; 10 µM G36 alone, SKBr3): did not alter | IC50 (GPER [6]; IC50, inhibition of E2-mediated calcium mobilization, SKBr3, E2 200 nM): 112 nM | IC50 (GPER [6]; IC50, inhibition of G-1-mediated calcium mobilization, SKBr3, G-1 200 nM): 165 nM | inhibition of E2-induced PI3K activation (GPER [8]): effectively inhibited | effect on E2-induced ERK activation (GPER [9]; SKBr3, E2 10 nM, 1 µM antagonist pre-incubated 15 min): significant decrease | effect on EGF-induced ERK activation (GPER [9]; SKBr3, EGF 10 ng/mL, 1 µM antagonist): unchanged | effect on G-1-induced ERK activation (GPER [9]; SKBr3, G-1 10 nM, 1 µM antagonist pre-incubated 15 min): significant decrease
SMILES: CC(C)c1ccc2c(c1)C1C=CCC1C(c1cc3c(cc1Br)OCO3)N2 (stereo not drawn) [G36, 4-(6-Bromo-benzo[1,3]dioxol-5-yl)-8-isopropyl-3a,4,5,9b-tetrahydro-3H-cyclopenta[c]quinoline]
binding to ERα (competition of E2-Alexa633) (ERα [2]; [10]): lacking detectable binding activity | binding to ERβ (competition of E2-Alexa633) (ERβ [3]; [10]): lacking detectable binding activity | inhibition of calcium mobilization by 1 µM ATP [7]: no inhibition | activation of PI3K (nuclear translocation of PH-RFP) (COS7 cells): no activation of PI3K | inhibition of E2-mediated PI3K activation (ERα [1]; 1 µM G36 preincubated 20 min): did not inhibit | effect on proliferation compared to E2 treatment (uterine epithelia; G36 50 ug/kg with E2 10 ug/kg): significant decrease in proliferation | effect on proliferative response to G-1 (uterine epithelia; G36 50 ug/kg with G-1 10 ug/kg): completely abrogated | uterine epithelial proliferation (Ki-67 positivity), compound alone (uterine epithelia; ovariectomized C57Bl6 mice, E2 10 ug/kg, G-1 10 ug/kg, G36 50 ug/kg): no effect

SMILES: CC(=O)c1ccc2c(c1)C1C=CCC1C(c1cc3c(cc1Br)OCO3)N2 (stereo not drawn) [G-1]
activation of PI3K (nuclear translocation of PH-RFP) (COS7 cells): no activation of PI3K | ER binding competition (ERα [4]; 10 µM): unable to detect significant competition
